Results: ChEMBL document CHEMBL5236607, “Membrane-Active Cyclic Amphiphilic Peptides: Broad-Spectrum Antibacterial Activity Alone and in Combination with Antibiotics” (J Med Chem, 2022)
Activity calls are given as the source filed them. No cut-off for these calls is given here. Peptide text beside a SMILES is read from it.

Tests used:
Staphylococcus aureus [1] = assay: Synergistic antibacterial activity against methicillin resistant Staphylococcus aureus ATCC BAA-1556 fractional inhibitory concentration incubated for 24 hrs in presence of vancomycin by checkerboard assay; assay type: functional
Procedure, shortened: (§1)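 Checkerboard assay. Inoculum from an LB overnight culture at 0.5 McFarland, diluted 1/150 in MH media. […] Incubated 37 °C for 24 h. FICI = MIC combination/MIC alone summed over both agents. Triplicate.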

Staphylococcus aureus [2] = assay: Synergistic antibacterial activity against methicillin resistant Staphylococcus aureus ATCC BAA-1556 assessed as fractional inhibitory concentration incubated for 24 hrs in presence of clindamycin by checkerboard assay; assay type: functional; procedure, shortened: as §1
Klebsiella pneumoniae [3] = assay: Synergistic antibacterial activity against Klebsiella pneumoniae ATCC BAA-1705 fractional inhibitory concentration index incubated for 24 hrs in presence of kanamycin by checkerboard assay; assay type: functional
Procedure, shortened: (§2)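 Checkerboard assay in MH broth. Inoculum from an LB overnight culture set to 0.5 McFarland and diluted 1/150. […] Each agent was also titrated alone. Incubation 24 h at 37 °C. FIC = combination MIC/individual MIC; FICI = sum of the FICs. Triplicate.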

Klebsiella pneumoniae [4] = assay: Synergistic antibacterial activity against Klebsiella pneumoniae ATCC BAA-1705 assessed as fractional inhibitory concentration incubated for 24 hrs in presence of tobramycin by checkerboard assay; assay type: functional; procedure, shortened: as §2
Pseudomonas aeruginosa [5] = assay: Synergistic antibacterial activity against Pseudomonas aeruginosa ATCC […] fractional inhibitory concentration index incubated for 24 hrs in presence of daptomycin by checkerboard assay; assay type: functional
Klebsiella pneumoniae [6] = assay: Synergistic antibacterial activity against Klebsiella pneumoniae ATCC BAA-1705 fractional inhibitory concentration index incubated for 24 hrs in presence of metronidazole by checkerboard assay; assay type: functional
Escherichia coli [7] = assay: Synergistic antibacterial activity against Escherichia coli ATCC 25922 assessed as fractional inhibitory concentration incubated for 24 hrs in presence of clindamycin by checkerboard assay; assay type: functional; procedure, shortened: as §2
Klebsiella pneumoniae [8] = assay: Synergistic antibacterial activity against Klebsiella pneumoniae ATCC BAA-1705 fractional inhibitory concentration index incubated for 24 hrs in presence of daptomycin by checkerboard assay; assay type: functional; procedure, shortened: as §2
Escherichia coli [9] = assay: Synergistic antibacterial activity against Escherichia coli ATCC 25922 assessed as fractional inhibitory concentration index incubated for 24 hrs in presence of clindamycin by checkerboard assay; assay type: functional; procedure, shortened: as §2
Escherichia coli [10] = assay: Synergistic antibacterial activity against Escherichia coli ATCC 25922 fractional inhibitory concentration index incubated for 24 hrs in presence of levofloxacin by checkerboard assay; assay type: functional; procedure, shortened: as §2
Staphylococcus aureus [11] = assay: Synergistic antibacterial activity against methicillin resistant Staphylococcus aureus ATCC BAA-1556 assessed as fractional inhibitory concentration index incubated for 24 hrs in presence of tetracycline by checkerboard assay; assay type: functional; procedure, shortened: as §1
Pseudomonas aeruginosa [12] = assay: Synergistic antibacterial activity against Pseudomonas aeruginosa ATCC […] assessed as fractional inhibitory concentration incubated for 24 hrs in presence of clindamycin by checkerboard assay; assay type: functional
Pseudomonas aeruginosa [13] = assay: Synergistic antibacterial activity against Pseudomonas aeruginosa ATCC […] fractional inhibitory concentration index incubated for 24 hrs in presence of Ciprofloxacin by checkerboard assay; assay type: functional
Pseudomonas aeruginosa [14] = assay: Synergistic antibacterial activity against Pseudomonas aeruginosa ATCC […] assessed as fractional inhibitory concentration incubated for 24 hrs in presence of tetracycline by checkerboard assay; assay type: functional
Staphylococcus aureus [15] = assay: Synergistic antibacterial activity against methicillin resistant Staphylococcus aureus ATCC BAA-1556 assessed as fractional inhibitory concentration incubated for 24 hrs in presence of tobramycin by checkerboard assay; assay type: functional; procedure, shortened: as §1
Klebsiella pneumoniae [16] = assay: Synergistic antibacterial activity against Klebsiella pneumoniae ATCC BAA-1705 fractional inhibitory concentration index incubated for 24 hrs in presence of vancomycin by checkerboard assay; assay type: functional; procedure, shortened: as §1
Escherichia coli [17] = assay: Synergistic antibacterial activity against Escherichia coli ATCC 25922 fractional inhibitory concentration incubated for 24 hrs in presence of levofloxacin by checkerboard assay; assay type: functional; procedure, shortened: as §2
Pseudomonas aeruginosa [18] = assay: Synergistic antibacterial activity against Pseudomonas aeruginosa ATCC […] fractional inhibitory concentration incubated for 24 hrs in presence of kanamycin by checkerboard assay; assay type: functional; procedure, shortened: as §1
Staphylococcus aureus [19] = assay: Synergistic antibacterial activity against methicillin resistant Staphylococcus aureus ATCC BAA-1556 assessed as fractional inhibitory concentration index incubated for 24 hrs in presence of clindamycin by checkerboard assay; assay type: functional; procedure, shortened: as §1
Pseudomonas aeruginosa [20] = assay: Synergistic antibacterial activity against Pseudomonas aeruginosa ATCC […] assessed as fractional inhibitory concentration index incubated for 24 hrs in presence of clindamycin by checkerboard assay; assay type: functional; procedure, shortened: as §1
Pseudomonas aeruginosa [21] = assay: Synergistic antibacterial activity against Pseudomonas aeruginosa ATCC […] fractional inhibitory concentration index incubated for 24 hrs in presence of kanamycin by checkerboard assay; assay type: functional
Klebsiella pneumoniae [22] = assay: Synergistic antibacterial activity against Klebsiella pneumoniae ATCC BAA-1705 fractional inhibitory concentration incubated for 24 hrs in presence of Ciprofloxacin by checkerboard assay; assay type: functional; procedure, shortened: as §2
Klebsiella pneumoniae [23] = assay: Synergistic antibacterial activity against Klebsiella pneumoniae ATCC BAA-1705 fractional inhibitory concentration incubated for 24 hrs in presence of kanamycin by checkerboard assay; assay type: functional; procedure, shortened: as §2
Klebsiella pneumoniae [24] = assay: Synergistic antibacterial activity against Klebsiella pneumoniae ATCC BAA-1705 fractional inhibitory concentration incubated for 24 hrs in presence of vancomycin by checkerboard assay; assay type: functional; procedure, shortened: as §2
Klebsiella pneumoniae [25] = assay: Synergistic antibacterial activity against Klebsiella pneumoniae ATCC BAA-1705 incubated for 24 hrs in presence of polymyxin B by checkerboard assay; assay type: functional
Staphylococcus aureus [26] = assay: Synergistic antibacterial activity against methicillin resistant Staphylococcus aureus ATCC BAA-1556 assessed as fractional inhibitory concentration incubated for 24 hrs in presence of tetracycline by checkerboard assay; assay type: functional; procedure, shortened: as §1
Staphylococcus aureus [27] = assay: Induction of resistance development in Staphylococcus aureus ATCC 29213 assessed as increase in MIC by microtiter plate reader assay; assay type: functional, organism-based
Procedure, shortened: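 Serial passage resistance assay with 2-fold microdilution MICs in 96-well plates. Each passage takes the well with the highest concentration still permitting growth, adjusts it to 0.5 McFarland, and dilutes it to a final 5 × 10^5 CFU/mL for the next passage. Eighteen passages; MIC recorded at each. Triplicate.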

[28] = Therapeutic index, ratio of HC50 for human RBC to MIC for methicillin resistant Staphylococcus aureus ATCC BAA-1556
Procedure, shortened: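 Human RBCs washed in PBS pH 7.4 and mixed 1:1 with two-fold peptide dilutions (4% v/v suspension), 2 h at 37 °C. Hemoglobin in supernatant read at 567 nm against PBS (0%) and 1% Triton X-100 (100%). HC50 is the concentration giving 50% hemolysis. Index is HC50 divided by MIC against MRSA.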

Pseudomonas aeruginosa [29] = assay: Synergistic antibacterial activity against Pseudomonas aeruginosa ATCC […] fractional inhibitory concentration index incubated for 24 hrs in presence of metronidazole by checkerboard assay; assay type: functional
Staphylococcus aureus [30] = assay: Synergistic antibacterial activity against methicillin resistant Staphylococcus aureus ATCC BAA-1556 fractional inhibitory concentration index incubated for 24 hrs in presence of vancomycin by checkerboard assay; assay type: functional; procedure, shortened: as §1
Pseudomonas aeruginosa [31] = assay: Synergistic antibacterial activity against Pseudomonas aeruginosa ATCC […] incubated for 24 hrs in presence of levofloxacin by checkerboard assay; assay type: functional
Staphylococcus aureus [32] = assay: Synergistic antibacterial activity against methicillin resistant Staphylococcus aureus ATCC BAA-1556 incubated for 24 hrs in presence of tetracycline by checkerboard assay; assay type: functional; procedure, shortened: as §1
Klebsiella pneumoniae [33] = assay: Synergistic antibacterial activity against Klebsiella pneumoniae ATCC BAA-1705 fractional inhibitory concentration incubated for 24 hrs in presence of daptomycin by checkerboard assay; assay type: functional; procedure, shortened: as §2

Row | Structure (SMILES) | FIC (Staphylococcus aureus [1]) | FIC (Staphylococcus aureus [2]) | fractional inhibitory concentration index (FICI) (Klebsiella pneumoniae [3]) | FIC (Klebsiella pneumoniae [4]) | fractional inhibitory concentration index (FICI) (Pseudomonas aeruginosa [5]) | fractional inhibitory concentration index (FICI) (Klebsiella pneumoniae [6]) | FIC (Escherichia coli [7]) | fractional inhibitory concentration index (FICI) (Klebsiella pneumoniae [8]) | fractional inhibitory concentration index (FICI) (Escherichia coli [9]) | fractional inhibitory concentration index (FICI) (Escherichia coli [10]) | fractional inhibitory concentration index (FICI) (Staphylococcus aureus [11]) | FIC (Pseudomonas aeruginosa [12]) | fractional inhibitory concentration index (FICI) (Pseudomonas aeruginosa [13]) | FIC (Pseudomonas aeruginosa [14]) | fractional inhibitory concentration index (FICI) (Klebsiella pneumoniae [16]) | FIC (Escherichia coli [17]) | FIC (Pseudomonas aeruginosa [18]) | fractional inhibitory concentration index (FICI) (Staphylococcus aureus [19]) | fractional inhibitory concentration index (FICI) (Pseudomonas aeruginosa [20]) | fractional inhibitory concentration index (FICI) (Pseudomonas aeruginosa [21]) | other results
1 | N=C(N)NCCC[C@@H]1NC(=O)[C@H](CCCNC(=N)N)NC(=O)[C@H](CCCNC(=N)N)NC(=O)[C@H](Cc2c[nH]c3ccccc23)NC(=O)[C@H](Cc2c[nH]c3ccccc23)NC(=O)[C@H](Cc2c[nH]c3ccccc23)NC(=O)[C@H](Cc2c[nH]c3ccccc23)NC(=O)[C@H](CCCNC(=N)N)NC(=O)[C@H](CCCNC(=N)N)NC1=O | 0.5 | 0.249 | 0.375 | 0.125 | 0.313 | 0.281 | 0.063 | 0.516 | 0.313 | 0.375 | 0.5 | 0.016 | 0.5 | 0.125 | 0.563 | 0.125 | 0.0313 | 0.499 | 0.266 | 0.281 | FIC (Staphylococcus aureus [15]): 0.25; FIC (Klebsiella pneumoniae [22]): 0.0625; FIC (Klebsiella pneumoniae [23]): 0.125; FIC (Klebsiella pneumoniae [24]): 0.0625; MIC (Klebsiella pneumoniae [25]): 0.125 µg/mL; FIC (Staphylococcus aureus [26]): 0.25; Activity (Staphylococcus aureus [27]): inactive; TI [28]: 85; fractional inhibitory concentration index (FICI) (Pseudomonas aeruginosa [29]): 0.5; fractional inhibitory concentration index (FICI) (Staphylococcus aureus [30]): 0.75; MIC (Pseudomonas aeruginosa [31]): 0.125 µg/mL; MIC (Staphylococcus aureus [32]): 0.0625 µg/mL; FIC (Klebsiella pneumoniae [33]): 0.0156
2 | N=C(N)NCCC[C@@H]1NC(=O)[C@H](CCCNC(=N)N)NC(=O)[C@H](CCCNC(=N)N)NC(=O)[C@H](CCCNC(=N)N)NC(=O)[C@H](Cc2c[nH]c3ccccc23)NC(=O)[C@H](Cc2c[nH]c3ccccc23)NC(=O)[C@H](Cc2c[nH]c3ccccc23)NC(=O)[C@H](Cc2c[nH]c3ccccc23)NC(=O)[C@H](CCCNC(=N)N)NC(=O)[C@H](CCCNC(=N)N)NC1=O (cyclo(RRRRRRWWWW)) | 0.25 | 0.248 | 0.5 | 0.25 | 0.516 | 0.313 | 0.063 | 0.375 | 0.313 | 0.375 | 0.5 | 0.016 | 0.5 | 0.25 | 0.313 | 0.125 | 0.0156 | 0.498 | 0.516 | 0.266 | FIC (Klebsiella pneumoniae [22]): 0.0625; FIC (Klebsiella pneumoniae [23]): 0.25; FIC (Klebsiella pneumoniae [24]): 0.0625; MIC (Klebsiella pneumoniae [25]): 0.031 µg/mL; FIC (Staphylococcus aureus [26]): 0.25; TI [28]: 33.1; fractional inhibitory concentration index (FICI) (Pseudomonas aeruginosa [29]): 0.375; fractional inhibitory concentration index (FICI) (Staphylococcus aureus [30]): 0.5; MIC (Pseudomonas aeruginosa [31]): 0.125 µg/mL; MIC (Staphylococcus aureus [32]): 0.0625 µg/mL; FIC (Klebsiella pneumoniae [33]): 0.125
